Values belong to the compound of their own block, whether it stands above or below them. Calls of active or inactive are those of the source.
Experiments:
[1] = target: T1, Muscarinic acetylcholine receptor M2 (Homo sapiens, UniProt P08172); test: Displacement of [3H]N-methyl-scopolamine from human muscarinic M2 receptor expressed in CHO K1 cells; format: cell-based
T1 sequence (P08172 whole entry): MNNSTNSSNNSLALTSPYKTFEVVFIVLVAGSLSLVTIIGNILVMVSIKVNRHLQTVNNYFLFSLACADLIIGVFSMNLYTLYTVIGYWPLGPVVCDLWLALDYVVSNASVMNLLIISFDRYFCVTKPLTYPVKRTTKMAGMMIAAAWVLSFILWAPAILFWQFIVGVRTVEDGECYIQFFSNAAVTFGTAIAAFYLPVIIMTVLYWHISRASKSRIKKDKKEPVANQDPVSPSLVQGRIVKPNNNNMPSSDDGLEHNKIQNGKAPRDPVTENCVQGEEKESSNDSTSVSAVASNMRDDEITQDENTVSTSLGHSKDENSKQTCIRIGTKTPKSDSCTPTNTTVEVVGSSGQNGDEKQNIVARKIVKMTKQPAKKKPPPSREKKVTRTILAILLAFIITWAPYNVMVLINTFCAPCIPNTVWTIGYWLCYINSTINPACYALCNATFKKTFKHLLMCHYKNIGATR
Method in brief: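 Membranes from CHO-K1 cells expressing human M2 receptor, homogenized and stored at -80 °C, resuspended in 50 mM Tris-HCl pH 7.4, 2.5 mM MgCl2, 1 mM EDTA. [3H]-N-methyl scopolamine 0.1-0.3 nM; nonspecific binding with cold N-methyl scopolamine. 10-point curves in duplicate, 60 min at room temperature, filtration through GF/B, scintillation counting.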

Cytochrome P450 1A2 = target: T2, Cytochrome P450 1A2 (Homo sapiens, UniProt P05177); test: Inhibition of human CYP1A2 expressed in insect cells; format: ADME
T2 sequence (P05177 whole entry): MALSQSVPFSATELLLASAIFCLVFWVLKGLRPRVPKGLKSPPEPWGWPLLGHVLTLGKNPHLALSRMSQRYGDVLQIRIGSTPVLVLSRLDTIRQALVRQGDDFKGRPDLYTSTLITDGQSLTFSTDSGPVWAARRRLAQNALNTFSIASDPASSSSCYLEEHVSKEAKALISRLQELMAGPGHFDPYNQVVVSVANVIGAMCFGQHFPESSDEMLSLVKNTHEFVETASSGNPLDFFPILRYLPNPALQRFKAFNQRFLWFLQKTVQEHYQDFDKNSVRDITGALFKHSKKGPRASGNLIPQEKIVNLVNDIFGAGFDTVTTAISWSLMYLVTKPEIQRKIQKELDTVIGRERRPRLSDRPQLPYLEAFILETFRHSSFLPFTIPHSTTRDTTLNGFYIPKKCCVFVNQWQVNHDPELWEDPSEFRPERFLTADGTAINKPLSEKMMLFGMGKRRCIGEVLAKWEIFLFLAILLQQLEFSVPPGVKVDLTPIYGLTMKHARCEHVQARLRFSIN
Method in brief: (§1)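 Insect-cell microsomes expressing human CYP1A2, 2C9, 2C19, 2D6 or 3A4, each with an isoform-specific fluorogenic substrate in 0.35 M potassium phosphate pH 7.4. […] Inhibitor serially diluted; plates prewarmed 10 min at 37 °C. Reaction stopped with acetonitrile/Tris, read by fluorescence. IC50 from nonlinear regression. Positive controls: furafylline, sulfaphenazole, tranylcypromine, quinidine, ketoconazole.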

[2] = Intrinsic clearance in rat liver microsomes; format: ADME, Microsome
Method in brief: (§2)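 Human or rat liver microsomes at 0.5 mg/mL final, preincubated with 0.5 µM test compound in phosphate buffer pH 7.4 for 10 min at 37 °C. Clearance reported as mL/min/g liver.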

Cytochrome P450 2C19 = Cytochrome P450 2C19 (Homo sapiens, UniProt P33261); test: Inhibition of human CYP2C19 expressed in insect cells; format: ADME; method in brief: as §1
Cytochrome P450 2C19, sequence (P33261 whole entry): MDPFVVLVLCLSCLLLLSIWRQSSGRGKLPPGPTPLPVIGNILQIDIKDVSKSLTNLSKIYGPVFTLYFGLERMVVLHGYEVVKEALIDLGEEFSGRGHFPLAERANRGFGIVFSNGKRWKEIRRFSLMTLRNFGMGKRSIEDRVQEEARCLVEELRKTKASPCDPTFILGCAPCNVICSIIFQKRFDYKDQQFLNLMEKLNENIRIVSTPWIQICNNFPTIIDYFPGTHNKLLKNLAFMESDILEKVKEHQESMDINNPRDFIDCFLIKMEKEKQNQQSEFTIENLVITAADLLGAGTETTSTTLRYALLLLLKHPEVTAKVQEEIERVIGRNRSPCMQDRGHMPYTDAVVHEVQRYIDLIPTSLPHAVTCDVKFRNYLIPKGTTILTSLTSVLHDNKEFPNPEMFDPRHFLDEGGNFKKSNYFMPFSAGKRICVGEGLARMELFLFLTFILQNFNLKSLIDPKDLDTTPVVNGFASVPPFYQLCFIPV

[3] = Intrinsic clearance in human liver microsomes; format: ADME, Microsome; method in brief: as §2
Cytochrome P450 3A4 = Cytochrome P450 3A4 (Homo sapiens, UniProt P08684); test: Inhibition of human CYP3A4 expressed in insect cells; format: ADME; method in brief: as §1
Cytochrome P450 3A4, sequence (P08684 whole entry): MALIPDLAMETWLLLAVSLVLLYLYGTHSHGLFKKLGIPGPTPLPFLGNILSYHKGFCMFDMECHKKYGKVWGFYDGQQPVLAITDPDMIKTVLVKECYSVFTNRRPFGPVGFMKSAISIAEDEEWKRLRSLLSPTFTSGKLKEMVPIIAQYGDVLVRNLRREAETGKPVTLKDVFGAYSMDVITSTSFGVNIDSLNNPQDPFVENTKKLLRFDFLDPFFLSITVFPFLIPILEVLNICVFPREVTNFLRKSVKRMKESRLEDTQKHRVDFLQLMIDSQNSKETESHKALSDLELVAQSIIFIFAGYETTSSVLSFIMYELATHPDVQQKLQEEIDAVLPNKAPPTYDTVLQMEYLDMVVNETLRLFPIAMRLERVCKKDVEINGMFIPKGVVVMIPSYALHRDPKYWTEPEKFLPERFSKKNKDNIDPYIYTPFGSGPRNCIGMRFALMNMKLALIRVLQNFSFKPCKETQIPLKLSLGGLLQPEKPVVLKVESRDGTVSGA

[4] = Permeability across human Caco-2 cell membrane; format: ADME, cell-based
Method in brief: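 Caco-2 monolayers grown 21 days on polycarbonate inserts. Integrity checked by TEER (1000 Ω) and sodium fluorescein leakage. Compound at 50 µM in 1% DMSO applied apically, 2 h at 37 °C. Apical and basolateral samples measured by LC-MS/MS. Papp = CbVb/(C0·A·t).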

Cytochrome P450 2D6 = Cytochrome P450 2D6 (Homo sapiens, UniProt P10635); test: Inhibition of human CYP2D6 expressed in insect cells; format: ADME; method in brief: as §1
Cytochrome P450 2D6, sequence (P10635 whole entry): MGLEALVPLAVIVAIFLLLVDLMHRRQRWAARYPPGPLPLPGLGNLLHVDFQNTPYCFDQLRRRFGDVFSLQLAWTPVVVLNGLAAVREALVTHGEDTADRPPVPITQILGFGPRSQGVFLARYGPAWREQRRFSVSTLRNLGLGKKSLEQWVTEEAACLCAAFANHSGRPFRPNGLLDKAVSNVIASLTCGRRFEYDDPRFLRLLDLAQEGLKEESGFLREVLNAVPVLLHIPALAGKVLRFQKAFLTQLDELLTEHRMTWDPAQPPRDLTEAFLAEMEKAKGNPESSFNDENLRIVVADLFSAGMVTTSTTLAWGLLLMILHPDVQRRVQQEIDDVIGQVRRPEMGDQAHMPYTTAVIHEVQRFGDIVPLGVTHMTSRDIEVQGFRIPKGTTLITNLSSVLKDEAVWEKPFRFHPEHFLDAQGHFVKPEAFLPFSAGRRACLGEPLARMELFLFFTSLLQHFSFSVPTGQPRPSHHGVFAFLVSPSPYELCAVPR

Cytochrome P450 2C9 = Cytochrome P450 2C9 (Homo sapiens, UniProt P11712); test: Inhibition of human CYP2C9 expressed in insect cells; format: ADME; method in brief: as §1
Cytochrome P450 2C9, sequence (P11712 whole entry): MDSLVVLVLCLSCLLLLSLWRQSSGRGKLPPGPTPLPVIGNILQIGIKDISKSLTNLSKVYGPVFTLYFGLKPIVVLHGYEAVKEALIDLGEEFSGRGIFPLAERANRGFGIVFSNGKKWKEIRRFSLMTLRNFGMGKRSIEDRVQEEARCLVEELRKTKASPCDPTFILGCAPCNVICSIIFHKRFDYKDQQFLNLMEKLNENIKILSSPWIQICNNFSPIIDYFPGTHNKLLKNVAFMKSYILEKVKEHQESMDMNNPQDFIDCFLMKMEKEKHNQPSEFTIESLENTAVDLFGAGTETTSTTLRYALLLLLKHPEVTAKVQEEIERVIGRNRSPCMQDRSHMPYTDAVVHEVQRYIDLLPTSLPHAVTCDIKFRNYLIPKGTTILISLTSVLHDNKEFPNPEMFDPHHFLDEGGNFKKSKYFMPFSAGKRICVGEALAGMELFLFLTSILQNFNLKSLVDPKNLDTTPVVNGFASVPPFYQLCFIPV

[5] = target: Muscarinic acetylcholine receptor M3 (Homo sapiens) (UniProt P20309); test: Displacement of [3H]N-methyl-scopolamine from human muscarinic M3 receptor expressed in CHO K1 cells at 10 uM; format: cell-based
Muscarinic acetylcholine receptor M3 (Homo sapiens), sequence (P20309 whole entry, looked up): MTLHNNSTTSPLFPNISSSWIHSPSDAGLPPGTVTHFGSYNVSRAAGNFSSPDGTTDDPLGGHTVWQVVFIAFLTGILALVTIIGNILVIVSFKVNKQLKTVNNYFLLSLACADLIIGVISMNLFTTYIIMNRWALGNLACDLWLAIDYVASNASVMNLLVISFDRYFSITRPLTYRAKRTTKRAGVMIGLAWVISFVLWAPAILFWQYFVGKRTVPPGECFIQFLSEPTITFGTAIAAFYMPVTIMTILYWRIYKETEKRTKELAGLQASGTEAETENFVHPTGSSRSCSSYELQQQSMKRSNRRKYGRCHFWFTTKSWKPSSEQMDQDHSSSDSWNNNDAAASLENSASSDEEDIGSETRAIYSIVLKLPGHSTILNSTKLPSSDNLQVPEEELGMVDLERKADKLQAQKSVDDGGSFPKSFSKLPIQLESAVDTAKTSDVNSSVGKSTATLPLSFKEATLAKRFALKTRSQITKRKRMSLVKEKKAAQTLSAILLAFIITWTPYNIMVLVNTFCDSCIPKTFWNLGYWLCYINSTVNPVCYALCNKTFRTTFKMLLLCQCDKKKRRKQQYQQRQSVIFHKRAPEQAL

[6] = target: T3, Muscarinic acetylcholine receptor M2 (Homo sapiens) (UniProt P08172); test: Displacement of [3H]N-methyl-scopolamine from human muscarinic M2 receptor expressed in CHO K1 cells at 10 uM; format: cell-based
T3 sequence (whole entry): T1 sequence (P08172 whole entry)

[7] = target: T4, Muscarinic acetylcholine receptor M2 (Rattus norvegicus) (UniProt P10980); test: Antagonist activity at muscarinic M2 receptor in rat left atria assessed as contraction of methacholine-induced relaxation upto 0.1 uM relative to EFS; format: functional
T4 sequence (whole entry): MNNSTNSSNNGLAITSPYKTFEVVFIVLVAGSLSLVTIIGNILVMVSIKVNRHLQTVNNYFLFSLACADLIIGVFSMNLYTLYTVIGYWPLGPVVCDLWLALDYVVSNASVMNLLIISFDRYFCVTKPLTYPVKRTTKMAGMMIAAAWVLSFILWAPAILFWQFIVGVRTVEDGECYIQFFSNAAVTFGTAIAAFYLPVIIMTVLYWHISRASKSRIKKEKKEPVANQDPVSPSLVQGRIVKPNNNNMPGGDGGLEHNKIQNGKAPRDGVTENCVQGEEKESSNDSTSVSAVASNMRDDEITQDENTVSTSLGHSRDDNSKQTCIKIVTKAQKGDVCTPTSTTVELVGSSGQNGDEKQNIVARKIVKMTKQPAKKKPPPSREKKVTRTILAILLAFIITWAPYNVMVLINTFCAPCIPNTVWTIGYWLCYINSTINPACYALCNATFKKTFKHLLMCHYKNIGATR
Method in brief: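 Female rat left atrium in Krebs-Henseleit at 33 °C, resting tension 0.5 g, eserine 1 µM present. Paced by EFS at 1 Hz, 5 ms pulses, 1.5× threshold voltage to give a stable basal force. Methacholine concentration-response curves run alone or with antagonist at 0.01-0.1 µM. Response read as delta % of basal force of contraction; mean ± SEM, n = 6-7.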

[8] = target: Muscarinic acetylcholine receptor M3 (Rattus norvegicus) (UniProt P08483); settings: filed as antagonist
Muscarinic acetylcholine receptor M3 (Rattus norvegicus), sequence (P08483 whole entry, looked up): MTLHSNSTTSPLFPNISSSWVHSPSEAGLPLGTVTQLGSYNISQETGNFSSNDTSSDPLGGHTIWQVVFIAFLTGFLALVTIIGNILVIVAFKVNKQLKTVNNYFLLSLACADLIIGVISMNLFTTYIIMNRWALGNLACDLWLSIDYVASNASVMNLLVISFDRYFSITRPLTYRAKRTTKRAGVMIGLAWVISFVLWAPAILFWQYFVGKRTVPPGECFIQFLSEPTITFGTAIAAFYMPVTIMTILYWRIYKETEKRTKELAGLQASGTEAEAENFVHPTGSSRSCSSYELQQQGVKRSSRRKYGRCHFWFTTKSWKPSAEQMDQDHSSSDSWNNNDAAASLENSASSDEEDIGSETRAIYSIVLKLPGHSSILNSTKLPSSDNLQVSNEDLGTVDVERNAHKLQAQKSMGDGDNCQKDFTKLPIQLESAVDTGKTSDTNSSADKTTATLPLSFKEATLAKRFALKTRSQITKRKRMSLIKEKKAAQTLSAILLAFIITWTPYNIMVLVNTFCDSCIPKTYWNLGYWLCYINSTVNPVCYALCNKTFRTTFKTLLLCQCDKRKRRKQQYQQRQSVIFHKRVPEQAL

Compound: O=C1NC(c2ccc(F)cc2)(c2ccc(F)cc2)CN1C1CCN(Cc2cccc(F)c2)CC1
IC50 (Cytochrome P450 1A2): > 100 µM
CLint scaled [2]: 1.4 mL/min/g
IC50 (Cytochrome P450 2C19): 17.4 µM
CLint scaled [3]: 0.78 mL/min/g
IC50 (Cytochrome P450 3A4): > 100 µM
Papp [4]: > 5 ×10⁻⁶ cm/s
IC50 (Cytochrome P450 2D6): 12 µM
IC50 (Cytochrome P450 2C9): 7.3 µM

Compound: O=C(c1cccc(Cl)c1)N1CCC(N2CC(c3ccccc3)(c3ccccc3)NC2=O)CC1
inhibition [5]: < 50%

Compound: COc1ccc(C2(c3ccc(OC)cc3)CN(C3CCN(Cc4ccccc4)CC3)C(=O)N2)cc1
inhibition [6]: < 50%

Compound: O=C1NC(c2ccccc2)(c2ccccc2)CN1C1CCN(CCc2ccccc2)CC1
Ki [1]: 0.411 µM (antagonist)

Compound: CN1CCC(N2CC(c3ccccc3)(c3ccccc3)NC2=O)CC1
Ki [1]: 2.92 µM (antagonist)

Compound: O=C1NC(c2ccccc2)(C2CCCCC2)CN1C1CCN(Cc2cccc(Cl)c2)CC1 (stereo unspecified)
Ki [1]: 0.515 µM (antagonist)

Compound: O=C1NC(c2ccc(F)cc2)(c2ccc(F)cc2)CN1C1CCN(Cc2cccc(Cl)c2)CC1
IC50 (Cytochrome P450 1A2): > 100 µM
CLint scaled [2]: 1.8 mL/min/g
IC50 (Cytochrome P450 2C19): 17.7 µM
CLint scaled [3]: 0.87 mL/min/g
IC50 (Cytochrome P450 3A4): > 100 µM
Papp [4]: < 1 ×10⁻⁶ cm/s
IC50 (Cytochrome P450 2D6): 5.3 µM
IC50 (Cytochrome P450 2C9): 4.2 µM

Compound: O=C1NC(c2ccccc2)(c2ccccc2)CN1C1CCN(CC2CCCCC2)CC1
inhibition [6]: < 50%

Compound: O=C1NC(c2cccs2)(c2cccs2)CN1C1CCN(Cc2cccc(F)c2)CC1
CLint scaled [2]: 13.8 mL/min/g
CLint scaled [3]: 0.95 mL/min/g
Papp [4]: ≤ 1 ×10⁻⁶ cm/s

Compound: O=C1NC(c2ccccc2)(c2ccccc2)C(=O)N1C1CCN(Cc2ccccc2)CC1
inhibition [6]: < 50%

Compound: O=C1NC(c2ccccc2)(c2ccccc2)CN1C1CCN(CCOc2ccccc2)CC1
Ki [1]: 0.328 µM (antagonist)

Compound: O=C1NC(c2ccccc2)(c2ccccc2)CN1C1CCN(Cc2cccc(OC(F)(F)F)c2)CC1
inhibition [6]: < 50%

Compound: O=C1NC(c2ccccc2)(c2ccccc2)CN1[C@@H]1CCN(Cc2ccccc2)C1
Ki [1]: 0.0822 µM (antagonist)

Compound: O=C1NC(c2ccccc2)(c2ccccc2)CN1C1CCCN(Cc2ccccc2)CC1 (stereo unspecified)
Ki [1]: 0.002 µM (antagonist)

Compound: O=C1N(C2CCN(Cc3ccccc3)CC2)CC(c2ccccc2)N1Cc1ccccc1 (stereo unspecified)
Ki [1]: 0.629 µM (antagonist)

Compound: O=C1NC(c2ccccc2)(c2ccccc2)CN1C1CCN(c2ccccc2)CC1
inhibition [6]: < 50%

Compound: O=C1NC(c2ccccc2)(c2ccccc2)CN1C1CC2CCC(C1)N2Cc1ccccc1 (stereo unspecified)
Ki [1]: 0.065 µM (antagonist)

Compound: O=C1NC(c2ccc(F)cc2)(c2ccc(F)cc2)CN1C1CCN(Cc2ccccc2)CC1
IC50 (Cytochrome P450 1A2): > 100 µM
Activity [7]: inactive
CLint scaled [2]: 2 mL/min/g
IC50 (Cytochrome P450 2C19): 12.9 µM
CLint scaled [3]: 0.56 mL/min/g
IC50 (Cytochrome P450 3A4): 91.9 µM
Papp [4]: > 5 ×10⁻⁶ cm/s
IC50 (Cytochrome P450 2D6): 4.7 µM
IC50 (Cytochrome P450 2C9): 7 µM

Compound: Cc1cccc(CN2CCC(N3CC(c4ccccc4)(C4CCCCC4)NC3=O)CC2)c1 (stereo unspecified)
Ki [1]: 0.166 µM (antagonist)

Compound: Cc1ccc(O)c([C@H](CCN(C(C)C)C(C)C)c2ccccc2)c1
pKb [8]: 8.86

Compound: O=C1NC(C2CCCCC2)(C2CCCCC2)CN1C1CCN(Cc2ccccc2)CC1
inhibition [5]: < 50%

Compound: O=C1NC(Cc2ccccc2)(Cc2ccccc2)CN1C1CCN(Cc2ccccc2)CC1
Ki [1]: 2.95 µM (antagonist)

Compound: O=C1NC(c2cccs2)(c2cccs2)CN1C1CCN(Cc2ccccc2)CC1
CLint scaled [2]: 23.7 mL/min/g
CLint scaled [3]: 2.3 mL/min/g
Papp [4]: > 5 ×10⁻⁶ cm/s

Compound: CN1C(=O)N(C2CCN(Cc3ccccc3)CC2)CC1(c1ccccc1)c1ccccc1
Ki [1]: 0.52 µM (antagonist)

Compound: O=C1NC(c2ccccc2)(c2ccccc2)CN1[C@H]1CCN(Cc2ccccc2)C1
Ki [1]: 2.27 µM (antagonist)

Compound: O=C1NC(c2ccccc2)(c2ccccc2)CN1C1CCCN(Cc2ccccc2)C1 (stereo unspecified)
inhibition [6]: < 50%

Compound: O=C1NC(c2ccccc2)(c2ccccc2)CN1C1CCN(Cc2cccc(O)c2)CC1
Ki [1]: 0.0479 µM (antagonist)

Compound: O=C1OC(c2ccccc2)(c2ccccc2)CN1C1CCN(Cc2ccccc2)CC1
Ki [1]: 0.908 µM (antagonist)

The remaining lines, values ahead:

Ki [1]: 0.49 µM (antagonist)
Compound: COc1ccc(CN2CCC(N3CC(c4ccccc4)(c4ccccc4)NC3=O)CC2)cc1

Ki [1]: 0.302 µM (antagonist)
Compound: O=C1NC(c2ccccc2)(c2ccccc2)CN1C1CCN(Cc2cccc(F)c2)CC1

inhibition [6]: < 50%
Compound: O=C1NC(c2ccccc2)(c2ccccc2)CN1C1CCN(Cc2ccccc2Cl)CC1

inhibition [5]: < 50%
Compound: O=C1NC(c2ccccc2)(c2ccccc2)CN1C1CCN(Cc2cc(Cl)cc(Cl)c2)CC1

inhibition [6]: < 50%
Compound: O=C1NC(c2ccccc2)(c2ccccc2)CN1C1CCN(Cc2cccc(C(F)(F)F)c2)CC1

Ki [1]: 0.695 µM (antagonist)
Compound: COc1cccc(CN2CCC(N3CC(c4ccccc4)(c4ccccc4)NC3=O)CC2)c1

inhibition [6]: < 50%
Compound: N#Cc1cccc(CN2CCC(N3CC(c4ccccc4)(c4ccccc4)NC3=O)CC2)c1

Ki [1]: 0.296 µM (antagonist)
Compound: O=C1NC(c2ccccc2)(c2ccccc2)CN1C1CCN(Cc2ccc(Cl)cc2)CC1

inhibition [6]: < 50%
Compound: COc1ccccc1CN1CCC(N2CC(c3ccccc3)(c3ccccc3)NC2=O)CC1

Ki [1]: 0.927 µM (antagonist)
Compound: O=C1NC(c2ccccc2)(c2ccccc2)CN1C1CCN(Cc2cccs2)CC1

Ki [1]: 0.182 µM (antagonist)
Compound: Nc1cccc(CN2CCC(N3CC(c4ccccc4)(c4ccccc4)NC3=O)CC2)c1

Ki [1]: 0.302 µM (antagonist)
Compound: O=C1NC(c2ccccc2)(c2ccccc2)CN1C1CCN(Cc2cccnc2)CC1

CLint scaled [2]: 4.7 mL/min/g
CLint scaled [3]: 1.1 mL/min/g
Papp [4]: > 5 ×10⁻⁶ cm/s
Compound: O=C1NC(c2ccccc2)(c2ccccc2)CN1C1CCN(Cc2ccccc2)CC1

inhibition [6]: < 50%
Compound: O=C1NC(c2ccccc2)(c2ccccc2)CN1C1CCN(Cc2c[nH]cn2)CC1

inhibition [5]: < 50%
Compound: C#CCN1CCC(N2CC(c3ccccc3)(c3ccccc3)NC2=O)CC1

— ChEMBL document CHEMBL1142992, “Discovery of diaryl imidazolidin-2-one derivatives, a novel class of muscarinic M3 selective antagonists (Part 1)” (J Med Chem, 2007)
